What was measured:
Plasminogen = Plasminogen (Homo sapiens, UniProt P00747); assay: Inhibition of human plasmin
Neutrophil elastase = molecular target: T1, Neutrophil elastase (Homo sapiens, UniProt P08246); assay: (§1) Inhibition of human neutrophil elastase
T1 sequence (P08246 whole entry): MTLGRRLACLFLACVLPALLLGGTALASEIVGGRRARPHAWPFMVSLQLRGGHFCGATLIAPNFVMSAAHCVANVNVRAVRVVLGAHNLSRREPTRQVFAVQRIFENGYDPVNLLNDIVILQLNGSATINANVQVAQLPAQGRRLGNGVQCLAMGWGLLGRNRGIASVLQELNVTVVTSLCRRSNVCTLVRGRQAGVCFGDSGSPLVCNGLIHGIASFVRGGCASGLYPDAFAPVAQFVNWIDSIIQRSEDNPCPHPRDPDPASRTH

[1] = molecular target: T2, Neutrophil elastase (Homo sapiens) (UniProt P08246); assay: as §1
T2 sequence (whole entry): T1 sequence (P08246 whole entry)

Hepatitis C virus [2] = assay: Ratio of EC90 for Hepatitis C virus genotype 1b NS3/4A protease D168A mutant to EC90 Hepatitis C virus genotype 1b wild type NS3/4A protease; parameters: species or system Hepatitis C virus subtype 1b
How it was run: (§2)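 Genotype 1b NS3 protease enzyme panel: wild type plus resistance mutants A156T, R155K, D168V, V36M, A156S, V170A and D168A. […] Resistance is expressed as the fold increase of each mutant's value over the wild-type value.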

Hepatitis C virus [3] = assay: Ratio of EC50 for Hepatitis C virus genotype 1b NS3/4A protease V36M mutant to EC50 Hepatitis C virus genotype 1b wild type NS3/4A protease; parameters: species or system Hepatitis C virus subtype 1b; how it was run: as §2
Hepatitis C virus [4] = assay: Inhibition of Hepatitis C virus genotype 1b NS3/4A protease A156S mutant; parameters: species or system Hepatitis C virus subtype 1b
How it was run: (§3)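 Panel of genotype 1b NS3 protease enzymes (wild type and mutants). IC50 and IC90 are averages ± standard error from 2 independent assays. Fold change versus wild type given in parentheses.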

Hepatitis C virus [5] = assay: Inhibition of Hepatitis C virus genotype 1b NS3/4A protease R155K mutant; parameters: species or system Hepatitis C virus subtype 1b; how it was run: as §3
Hepatitis C virus [6] = assay: Ratio of EC50 for Hepatitis C virus genotype 1b NS3/4A protease A156S mutant to EC50 Hepatitis C virus genotype 1b wild type NS3/4A protease; parameters: species or system Hepatitis C virus subtype 1b; how it was run: as §2
Hepatitis C virus [7] = assay: Inhibition of Hepatitis C virus genotype 1b wild type NS3/4A protease; parameters: species or system Hepatitis C virus subtype 1b; how it was run: as §3
Hepatitis C virus [8] = assay: Inhibition of Hepatitis C virus genotype 1b NS3/4A protease A156T mutant; parameters: species or system Hepatitis C virus subtype 1b; how it was run: as §3
PBMC = assay: Cytotoxicity against human PBMC; assay type: cell-based
How it was run: (§4)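 Cytotoxicity was profiled in three cell types: primary human peripheral blood mononuclear (PBM) cells, CEM (a human T-cell-derived line) and Vero (African green monkey kidney epithelial cells).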

Hepatitis C virus [9] = assay: Ratio of EC90 for Hepatitis C virus genotype 1b NS3/4A protease D168V mutant to EC90 Hepatitis C virus genotype 1b wild type NS3/4A protease; parameters: species or system Hepatitis C virus subtype 1b; how it was run: as §2
Hepatitis C virus [10] = assay: Antiviral activity against Hepatitis C virus infected in human HuH7 cells assessed as viral RNA replication; assay type: functional, organism-based, Hepacivirus hominis; details: Huh-7
How it was run: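 Subgenomic HCV replicon in Huh7 cells; inhibition of HCV RNA replication measured by extraction and amplification of HCV RNA. Each concentration run in triplicate and reported as mean; EC50 derived.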

Hepatitis C virus [11] = assay: Ratio of EC90 for Hepatitis C virus genotype 1b NS3/4A protease R155K mutant to EC90 Hepatitis C virus genotype 1b wild type NS3/4A protease; parameters: species or system Hepatitis C virus subtype 1b; how it was run: as §2
Hepatitis C virus [12] = assay: Ratio of EC50 for Hepatitis C virus genotype 1b NS3/4A protease R155K mutant to EC50 Hepatitis C virus genotype 1b wild type NS3/4A protease; parameters: species or system Hepatitis C virus subtype 1b; how it was run: as §2
Huh-7 = assay: Cytotoxicity against human HuH7 cells; assay type: cell-based
How it was run: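 Huh7 cytotoxicity measured together with the replicon antiviral assay, by extraction and amplification of ribosomal RNA. Each concentration run in triplicate and reported as mean.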

Hepatitis C virus [13] = assay: Ratio of EC50 for Hepatitis C virus genotype 1b NS3/4A protease D168V mutant to EC50 Hepatitis C virus genotype 1b wild type NS3/4A protease; parameters: species or system Hepatitis C virus subtype 1b; how it was run: as §2
Hepatitis C virus [14] = assay: Ratio of EC90 for Hepatitis C virus genotype 1b NS3/4A protease V170A mutant to EC90 Hepatitis C virus genotype 1b wild type NS3/4A protease; parameters: species or system Hepatitis C virus subtype 1b; how it was run: as §2
Cathepsin S = Cathepsin S (Homo sapiens, UniProt P25774); assay: Inhibition of human cathepsin S
Hepatitis C virus [15] = assay: Ratio of EC50 for Hepatitis C virus genotype 1b NS3/4A protease D168A mutant to EC50 Hepatitis C virus genotype 1b wild type NS3/4A protease; parameters: species or system Hepatitis C virus subtype 1b; how it was run: as §2
Hepatitis C virus [16] = assay: Inhibition of Hepatitis C virus genotype 1b NS3/4A protease D168A mutant; parameters: species or system Hepatitis C virus subtype 1b; how it was run: as §3
Hepatitis C virus [17] = assay: Inhibition of Hepatitis C virus genotype 1b NS3/4A protease V170A mutant; parameters: species or system Hepatitis C virus subtype 1b; how it was run: as §3
Hepatitis C virus [18] = assay: Inhibition of Hepatitis C virus genotype 1b NS3/4A protease V36M mutant; parameters: species or system Hepatitis C virus subtype 1b; how it was run: as §3
Hepatitis C virus [19] = assay: Ratio of EC90 for Hepatitis C virus genotype 1b NS3/4A protease V36M mutant to EC90 Hepatitis C virus genotype 1b wild type NS3/4A protease; parameters: species or system Hepatitis C virus subtype 1b; how it was run: as §2
Prothrombin = Prothrombin (Homo sapiens, UniProt P00734); assay: Inhibition of human thrombin
Hepatitis C virus [20] = assay: Ratio of EC90 for Hepatitis C virus genotype 1b NS3/4A protease A156T mutant to EC90 Hepatitis C virus genotype 1b wild type NS3/4A protease; parameters: species or system Hepatitis C virus subtype 1b; how it was run: as §2
Hepatitis C virus [21] = assay: Inhibition of Hepatitis C virus genotype 1b NS3/4A protease D168V mutant; parameters: species or system Hepatitis C virus subtype 1b; how it was run: as §3
Vero = assay: Cytotoxicity against african green monkey Vero cells; assay type: cell-based; details: chlorocebus sabaeus; how it was run: as §4
CCRF-CEM = assay: Cytotoxicity against human CEM cells; assay type: cell-based; how it was run: as §4
Hepatitis C virus [22] = assay: Ratio of EC50 for Hepatitis C virus genotype 1b NS3/4A protease V170A mutant to EC50 Hepatitis C virus genotype 1b wild type NS3/4A protease; parameters: species or system Hepatitis C virus subtype 1b; how it was run: as §2
Hepatitis C virus [23] = assay: Ratio of EC50 for Hepatitis C virus genotype 1b NS3/4A protease A156T mutant to EC50 Hepatitis C virus genotype 1b wild type NS3/4A protease; parameters: species or system Hepatitis C virus subtype 1b; how it was run: as §2
Hepatitis C virus [24] = assay: Ratio of EC90 for Hepatitis C virus genotype 1b NS3/4A protease A156S mutant to EC90 Hepatitis C virus genotype 1b wild type NS3/4A protease; parameters: species or system Hepatitis C virus subtype 1b; how it was run: as §2

Plasminogen, sequence (P00747 97-580 limits assumed): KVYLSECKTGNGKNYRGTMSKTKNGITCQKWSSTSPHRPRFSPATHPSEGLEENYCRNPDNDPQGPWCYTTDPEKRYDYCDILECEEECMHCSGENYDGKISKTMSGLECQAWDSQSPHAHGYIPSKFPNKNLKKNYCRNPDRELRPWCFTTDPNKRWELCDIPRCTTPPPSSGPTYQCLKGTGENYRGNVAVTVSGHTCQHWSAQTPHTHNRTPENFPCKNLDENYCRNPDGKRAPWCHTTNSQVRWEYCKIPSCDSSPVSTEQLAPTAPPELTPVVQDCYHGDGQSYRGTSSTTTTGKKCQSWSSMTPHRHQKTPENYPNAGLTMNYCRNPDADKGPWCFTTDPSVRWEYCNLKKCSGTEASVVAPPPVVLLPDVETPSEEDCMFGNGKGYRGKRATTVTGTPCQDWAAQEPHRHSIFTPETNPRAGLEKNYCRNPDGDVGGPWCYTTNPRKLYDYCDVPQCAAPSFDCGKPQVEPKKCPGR
Plasminogen, sequence (P00747 581-810 limits assumed): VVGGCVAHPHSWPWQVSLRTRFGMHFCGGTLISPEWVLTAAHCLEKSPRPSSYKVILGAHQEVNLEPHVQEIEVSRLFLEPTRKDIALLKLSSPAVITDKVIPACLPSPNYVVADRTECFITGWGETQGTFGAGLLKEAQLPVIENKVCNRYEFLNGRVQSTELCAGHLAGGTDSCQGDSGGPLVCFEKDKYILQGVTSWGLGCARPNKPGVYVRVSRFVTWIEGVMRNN

Q: Which IC50 (Plasminogen) does the source give for `CCCC(NC(=O)C1N(C(=O)[C@@H](NC(=O)[C@@H](NC(=O)c2cnccn2)C2CCCCC2)C(C)(C)C)CC12CCCCC2)C(=O)C(=O)NC1CC1` (stereo not given in full) here?
A: > 100 µM

Q: And the IC90 (Plasminogen)?
A: > 100 µM

Q: What about the IC50 (Neutrophil elastase) of the same compound?
A: 7.8 µM

Q: What about the IC90 [1] of the same compound?
A: 85 µM

Q: What about the Ratio (Hepatitis C virus [2]) of the same compound?
A: 0.8

Q: And the “Ratio EC50” value (Hepatitis C virus [3])?
A: 8.8

Q: What about the EC50 (Hepatitis C virus [4]) of the same compound?
A: 43 µM

Q: What about the EC90 (Hepatitis C virus [4]) of the same compound?
A: > 100 µM

Q: What about the EC50 (Hepatitis C virus [5]) of the same compound?
A: 5.5 µM

Q: What about the EC90 (Hepatitis C virus [5]) of the same compound?
A: 64 µM

Q: What about the “Ratio EC50” value (Hepatitis C virus [6]) of the same compound?
A: 55

Q: And the EC50 (Hepatitis C virus [7])?
A: 0.78 µM

Q: What about the EC90 (Hepatitis C virus [7]) of the same compound?
A: 9.81 µM

Q: What about the EC50 (Hepatitis C virus [8]) of the same compound?
A: > 100 µM

Q: What about the EC90 (Hepatitis C virus [8]) of the same compound?
A: > 100 µM

Q: And the CC50 (PBMC)?
A: 32 µM

Q: And the Ratio (Hepatitis C virus [9])?
A: 0.3

Q: And the EC50 (Hepatitis C virus [10])?
A: 2.3 µM

Q: And the EC90 (Hepatitis C virus [10])?
A: 6.4 µM

Q: And the Ratio (Hepatitis C virus [11])?
A: 6.6

Q: What about the “Ratio EC50” value (Hepatitis C virus [12]) of the same compound?
A: 7.1

Q: And the CC50 (Huh-7)?
A: > 10 µM

Q: And the “Ratio EC50” value (Hepatitis C virus [13])?
A: 0.5

Q: And the Ratio (Hepatitis C virus [14])?
A: 0.9

Q: And the IC50 (Cathepsin S)?
A: > 100 µM

Q: And the IC90 (Cathepsin S)?
A: > 100 µM

Q: And the “Ratio EC50” value (Hepatitis C virus [15])?
A: 0.9

Q: What about the EC50 (Hepatitis C virus [16]) of the same compound?
A: 0.72 µM

Q: And the EC90 (Hepatitis C virus [16])?
A: 8.2 µM

Q: What about the EC50 (Hepatitis C virus [17]) of the same compound?
A: > 1 µM

Q: And the EC90 (Hepatitis C virus [17])?
A: 8.7 µM

Q: What about the EC50 (Hepatitis C virus [18]) of the same compound?
A: 6.9 µM

Q: What about the EC90 (Hepatitis C virus [18]) of the same compound?
A: 75 µM

Q: And the Ratio (Hepatitis C virus [19])?
A: 7.6

Q: And the IC50 (Prothrombin)?
A: < 1 µM

Q: What about the IC90 (Prothrombin) of the same compound?
A: < 1.7 µM

Q: And the Ratio (Hepatitis C virus [20])?
A: >10

Q: What about the EC50 (Hepatitis C virus [21]) of the same compound?
A: 0.4 µM

Q: What about the EC90 (Hepatitis C virus [21]) of the same compound?
A: 3.3 µM

Q: And the CC50 (Vero)?
A: 27 µM

Q: What about the CC50 (CCRF-CEM) of the same compound?
A: 16 µM

Q: What does the source list for `CC[C@@H]1C[C@]1(NC(=O)[C@@H]1C[C@@H]2CN1C(=O)[C@H](C(C)(C)C)NC(=O)OCC(C)(C)CCCCc1cccc3c1CN(C3)C(=O)O2)C(=O)NS(=O)(=O)C1CC1`?
A: IC50 (Plasminogen): > 100 µM; IC90 (Plasminogen): > 100 µM; Ratio EC50 (Hepatitis C virus [22]): 0.7; IC50 (Neutrophil elastase): > 100 µM; IC90 [1]: > 100 µM; Ratio (Hepatitis C virus [2]): 840; Ratio EC50 (Hepatitis C virus [3]): 7.2; EC50 (Hepatitis C virus [4]): < 0.001 µM; EC90 (Hepatitis C virus [4]): 0.017 µM; EC50 (Hepatitis C virus [5]): > 1 µM; EC90 (Hepatitis C virus [5]): > 1 µM; EC50 (Hepatitis C virus [7]): 0.0062 µM; EC90 (Hepatitis C virus [7]): 0.013 µM; EC50 (Hepatitis C virus [8]): 0.91 µM; EC90 (Hepatitis C virus [8]): > 1 µM; Ratio (Hepatitis C virus [9]): >77; Ratio (Hepatitis C virus [14]): 0.8; IC50 (Cathepsin S): 78 µM; IC90 (Cathepsin S): > 100 µM; Ratio EC50 (Hepatitis C virus [15]): 390; EC50 (Hepatitis C virus [16]): 2.4 µM; EC90 (Hepatitis C virus [16]): 11 µM; EC50 (Hepatitis C virus [17]): 0.0046 µM; EC90 (Hepatitis C virus [17]): 0.01 µM; Ratio EC50 (Hepatitis C virus [23]): 150; EC50 (Hepatitis C virus [18]): 0.045 µM; EC90 (Hepatitis C virus [18]): 0.1 µM; Ratio (Hepatitis C virus [19]): 7.8; IC50 (Prothrombin): > 100 µM; IC90 (Prothrombin): > 100 µM; Ratio (Hepatitis C virus [24]): 1.3; Ratio (Hepatitis C virus [20]): >77; EC50 (Hepatitis C virus [21]): > 1 µM; EC90 (Hepatitis C virus [21]): > 1 µM

Source: ChEMBL document CHEMBL2440035, “Azetidines and spiro azetidines as novel P2 units in hepatitis C virus NS3 protease inhibitors” (Bioorg Med Chem Lett, 2013)
